ChEMBL document CHEMBL3822382 (Eur J Med Chem, 2016)
The source made the active and inactive calls. The rule behind the calls is not given here.

Experiments:
[1] = Cell cycle arrest in human HCT116 cells expressing wild type p53 assessed as accumulation at G2/M phase at 100 nM after 24 hrs by propidium iodide staining-based flow cytometry (reference value: 21%); format: functional; settings: HCT-116
[2] = Cell cycle arrest in human HCT116 cells expressing wild type p53 assessed as accumulation at G1 phase at 50 nM after 24 hrs by propidium iodide staining-based flow cytometry (reference value: 56.7%); format: functional; settings: HCT-116
[3] = Cell cycle arrest in human HCT116 cells expressing wild type p53 assessed as accumulation at subG1 phase at 100 nM after 24 hrs by propidium iodide staining-based flow cytometry (reference value: 7.1%); format: functional; settings: HCT-116
[4] = Cell cycle arrest in human HCT116 cells expressing wild type p53 assessed as apoptotic index ratio at 50 nM after 24 hrs by propidium iodide staining-based flow cytometry relative to control; format: functional; settings: HCT-116
[5] = Cell cycle arrest in human HCT116 cells expressing wild type p53 assessed as G2/M index ratio at 100 nM after 24 hrs by propidium iodide staining-based flow cytometry relative to control; format: functional; settings: HCT-116
EA.hy 926 [6] = test: Antivascular activity in human EAhy926 cells assessed as induction of retraction of cells to nodes at 250 nM after 16 hrs by light microscopic analysis; format: functional, cell-based
How it was run: (§1)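 Ea.hy926 cells (100,000/well) were seeded on Matrigel-coated coverslips and allowed 12 h to form vessel-like networks. Test agent (CA-4 100 nM; indoles 250 nM) or DMSO was then added for 16 h, and networks were documented by light microscopy. Viability was checked by 2 h MTT (0.5 mg/mL) relative to DMSO controls.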

[7] = Cell cycle arrest in human HCT116 cells expressing wild type p53 assessed as accumulation at S phase at 100 nM after 24 hrs by propidium iodide staining-based flow cytometry (reference value: 15.3%); format: functional; settings: HCT-116
[8] = Cell cycle arrest in human HCT116 cells expressing wild type p53 assessed as accumulation at subG1 phase at 50 nM after 24 hrs by propidium iodide staining-based flow cytometry (reference value: 7.1%); format: functional; settings: HCT-116
EA.hy 926 [9] = test: Antivascular activity in human EAhy926 cells assessed as disruption of preformed blood vessel lke network at 250 nM after 16 hrs by matrigel based tube formation assay; format: functional, cell-based; how it was run: as §1
[10] = Growth inhibition of human 518A2 cells after 72 hrs by MTT assay; format: functional, cell-based; settings: 518A2, 72 h
How it was run: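 5000 cells/well exposed for 72 h to dilution series of 100 µM–5 pM, with DMSO as solvent control. MTT 0.5 mg/mL final for 2 h, absorbance at 570/630 nm. Percentage viable cells taken versus DMSO controls; IC50 from dose–response curves, mean of four independent experiments.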

[11] = Cell cycle arrest in human HCT116 cells expressing wild type p53 assessed as accumulation at G2/M phase at 50 nM after 24 hrs by propidium iodide staining-based flow cytometry (reference value: 21%); format: functional; settings: HCT-116
Chorioallantoic membrane = test: Antivascular activity in fertilized white leghorn egg chorioallantoic membrane assessed as disruption of preformed blood vessel at 2.5 to 5 nmol after 24 to 48 hrs by stereomicroscopic analysis; format: functional, tissue-based; settings: Gallus gallus
[12] = Growth inhibition of human EAhy926 cells after 24 hrs by MTT assay; format: cell-based; settings: EA.hy 926, 24 h
How it was run: (§2)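 Cells seeded at 5000/well (Ea.hy926 10,000/well) and exposed for 24 h to dilution series of 100 µM–5 pM, with DMSO as solvent control. MTT (0.5 mg/mL final) for 2 h. Formazan dissolved in SDS/acetic acid/DMSO and read at 570 nm against a 630 nm background. Viability taken relative to DMSO controls; IC50 from dose–response curves, mean of four independent experiments.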

[13] = Cell cycle arrest in human HCT116 cells expressing wild type p53 assessed as apoptotic index ratio at 100 nM after 24 hrs by propidium iodide staining-based flow cytometry relative to control; format: functional; settings: HCT-116
[14] = Growth inhibition of p53 null human HCT116 cells after 72 hrs by MTT assay; format: functional, cell-based; settings: HCT-116, 72 h
How it was run: (§3)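 HCT-116 cells, p53 wild-type or p53-/-, seeded at 5000/well and treated 72 h with dilution series (100 µM–5 pM) or DMSO. MTT 0.5 mg/mL for 2 h, absorbance at 570/630 nm. Viability relative to DMSO controls; IC50 from dose–response curves, mean of three independent experiments ± S.D.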

[15] = Cell cycle arrest in human HCT116 cells expressing wild type p53 assessed as accumulation at S phase at 50 nM after 24 hrs by propidium iodide staining-based flow cytometry (reference value: 15.3%); format: functional; settings: HCT-116
[16] = Cell cycle arrest in human MCF7/Topo cells assessed as accumulation at G1 phase at 100 nM after 24 hrs by propidium iodide staining-based flow cytometry (reference value: 47.8%); format: functional
[17] = Growth inhibition of human 518A2 cells after 24 hrs by MTT assay; format: functional, cell-based; settings: 518A2, 24 h; how it was run: as §2
[18] = Cell cycle arrest in human MCF7/Topo cells assessed as accumulation at subG1 phase at 100 nM after 24 hrs by propidium iodide staining-based flow cytometry (reference value: 4.6%); format: functional
[19] = Cell cycle arrest in human MCF7/Topo cells assessed as apoptotic index ratio at 100 nM after 24 hrs by propidium iodide staining-based flow cytometry relative to control; format: functional
[20] = Growth inhibition of human KB-V1/Vbl cells after 24 hrs by MTT assay; format: functional; how it was run: as §2
[21] = Cytotoxicity against fertilized white leghorn chicken embryos in CAM model assessed as lethality at 5 nmol after 24 hrs relative to control; format: organism-based, Gallus gallus; settings: in vivo
How it was run: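 Day-5 fertilized eggs (37 °C, 50-60% humidity) windowed, with 6 mm silicon rings placed on CAM vessels and incubated a further 24 h. Compound diluted to 500 µM in PBS and pipetted inside the ring (10 µL = 5 nmol); DMSO control. Vessel changes documented by stereomicroscopy at 0, 12 and 24 h.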

[22] = Cytotoxicity against human EAhy926 cells assessed as cell viability at 250 nM after 16 hrs by MTT assay relative to control; format: cell-based, EA.hy 926; settings: read-out: Activity
How it was run: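 Ea.hy926 cells (100,000/well) placed on Matrigel-coated coverslips and left 12 h to form networks, then given 250 nM for 16 h. Viability measured by 2 h incubation with 0.5 mg/mL MTT and formazan absorbance, calculated relative to DMSO controls.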

[23] = Growth inhibition of human HCT116 cells expressing wild type p53 after 72 hrs by MTT assay; format: functional, cell-based; settings: HCT-116, 72 h; how it was run: as §3
[24] = Cell cycle arrest in human MCF7/Topo cells assessed as accumulation at G2/M phase at 100 nM after 24 hrs by propidium iodide staining-based flow cytometry (reference value: 31.6%); format: functional
[25] = Cell cycle arrest in human HCT116 cells expressing wild type p53 assessed as G2/M index ratio at 50 nM after 24 hrs by propidium iodide staining-based flow cytometry relative to control; format: functional; settings: HCT-116
[26] = Cell cycle arrest in human MCF7/Topo cells assessed as accumulation at S phase at 100 nM after 24 hrs by propidium iodide staining-based flow cytometry (reference value: 16%); format: functional
[27] = Cell cycle arrest in human MCF7/Topo cells assessed as G2/M index ratio at 100 nM after 24 hrs by propidium iodide staining-based flow cytometry relative to control; format: functional

Row | Structure (SMILES) | Activity [1] [%] | Activity [2] [%] | Activity [3] [%] | Ratio [4] | Ratio [5] | Activity (EA.hy 926 [6]) | Activity [7] [%] | Activity [8] [%] | Activity (EA.hy 926 [9]) | IC50 [10] [nM] | Activity [11] [%] | Activity (Chorioallantoic membrane) | IC50 [12] [nM] | Ratio [13] | IC50 [14] [nM] | Activity [15] [%] | Activity [16] [%] | IC50 [17] [nM] | Activity [18] [%] | Ratio [19] | further results
1 | COc1cc(-c2ncn(C)c2-c2ccc3c(c2)c(Cl)cn3C)cc(Br)c1OC.Cl | 59.7 | 53.9 | 25.9 | 10.2 | 17.9 | Active | 5.4 | 16.2 | Active | 28.2 | 17.2 | inactive | 29.9 | 19.7 | 21.3 | 12.7 | 14.4 | 51.9 | 24.6 | 21.1 | IC50 [20]: 25.4 nM; mortality at 24 h [21]: 33%; viability at 16 h, 0.25 µM [22]: > 90%; IC50 [23]: 27.4 nM; Activity [24]: 52.4%; Ratio [25]: 0.9; Activity [26]: 8.6%; Ratio [27]: 5.5
2 | COc1cc(-c2ncn(C)c2-c2ccc3c(c2)c(Cl)cn3C)cc(OC)c1OC | 50.5 | 43.6 | 32.4 | 24.4 | 14.8 | Active | 7.8 | 30.6 | Active | 18.2 | 14.6 | inactive | 24.6 | 26.1 | 26.2 | 11.1 | 16.5 | 65.4 | 30.7 | 27.2 | IC50 [20]: 26 nM; mortality at 24 h [21]: 80%; viability at 16 h, 0.25 µM [22]: > 90%; IC50 [23]: 9.5 nM; Activity [24]: 42.9%; Ratio [25]: 0.9; Activity [26]: 9.9%; Ratio [27]: 3.9
